The subject of experiment [1] is Vero. Nature of the experiment: Cytotoxicity against african green monkey Vero cells after 72 hrs by cell-titer assay. The class given is cell-based. As to conditions: Chlorocebus sabaeus. Summed up:
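Vero cells (1000/well) in Eagle's MEM with Earle's salts, penicillin/streptomycin and 10% FBS were seeded with serial compound dilutions for 72 h at 37 °C under 5% CO2. CellTiter reagent was then added for 12-14 h, and absorbance was read at 490 nm.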

Experiment [2] is described as follows: Selectivity for Leishmania donovani MHOM/SD/62/1S-CL2D axenic amastigotes over african green monkey Vero cells.
Experiment [3] relates to Leishmania donovani. Nature of the experiment: Antileishmanial activity against Leishmania donovani MHOM/SD/62/1S-CL2D axenic amastigotes after 3 days by tetrazolium dye method. It is filed as functional, organism-based. Particulars: 72 h. A digest of the protocol:
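L. donovani amastigote-like parasites grown axenically were exposed to compounds for three days. Viability was read with the tetrazolium-based CellTiter reagent.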

The test system of experiment [4] is Leishmania mexicana. Nature of the experiment: Antileishmanial activity against Leishmania mexicana MNYC/BZ/62/M379 infected in C57BL/6 mouse peritoneal macrophages assessed as reduction in infection at 3.1 ug/ml after 72 hrs relative to control. It is filed as functional. On the set-up: scale not given: the % may be the effect or the level left. Summed up: (§1)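 Mouse peritoneal macrophages were infected with promastigotes in supplemented DMEM on chamber slides for 24 h at 33 °C under 5% CO2. They were washed with HBSS and given serial drug dilutions for 72 h. Cells were then methanol-fixed and stained with 0.04% Giemsa for 35 min. At least 200 cells per sample were counted under oil immersion, and the value is the % decrease in infected macrophages versus untreated wells.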

The test system of experiment [5] is J774.A1. Nature of the experiment: Cytotoxicity against mouse J774A1 cells after 72 hrs by cell-titer assay. It is filed as cell-based. As to conditions: J774.A1, 72 h. A digest of the protocol: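 J774 A.1 macrophages (5000/well) in DMEM with penicillin/streptomycin and 10% FBS were seeded with serial compound dilutions for 72 h at 37 °C under 5% CO2. Viability was read by CellTiter, with 12-14 h color development and absorbance at 490 nm.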

For experiment [6], the system named is Leishmania mexicana. Briefly: Antileishmanial activity against Leishmania mexicana MNYC/BZ/62/M379 infected in C57BL/6 mouse peritoneal macrophages assessed as reduction in infection at 6.3 ug/ml after 72 hrs relative to control. The class given is functional. Also noted: scale not given: the % may be the effect or the level left. A digest of the protocol: as §1

Experiment [7] concerns Leishmania mexicana. Briefly: Antileishmanial activity against Leishmania mexicana MNYC/BZ/62/M379 infected in C57BL/6 mouse peritoneal macrophages assessed as reduction in infection at 12.5 ug/ml after 72 hrs relative to control. The class given is functional. On the set-up: scale not given: the % may be the effect or the level left. Summed up:
as §1

Experiment [8] deals with Trypanosoma brucei brucei. Briefly: Antitrypanosomal activity against blood stream-form of Trypanosoma brucei brucei MITat1.2 after 72 hrs by MTT assay. The class given is functional, organism-based. A digest of the protocol: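 Late-log bloodstream-form T. b. brucei in HMI-9 were incubated with or without compound for 72 h at 37 °C under 5% CO2. MTT (25 µL of a 5 mg/mL stock) was added for 2 h, then 10% SDS in 50% aqueous DMF for 3-4 h. OD was read at 570 nm, and IC50 is 50% growth inhibition versus untreated control.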
Background: Tetrazolium dyes change colour on reduction, which living cells bring about.

Experiment [9] deals with Leishmania mexicana. Briefly: Antileishmanial activity against Leishmania mexicana MNYC/BZ/62/M379 infected in C57BL/6 mouse peritoneal macrophages assessed as reduction in infection at 0.014 ug/ml after 72 hrs relative to control. The class given is functional. On the set-up: scale not given: the % may be the effect or the level left. A digest of the protocol: as §1
The subject of experiment [10] is Leishmania mexicana. Nature of the experiment: Antileishmanial activity against Leishmania mexicana MNYC/BZ/62/M379 infected in C57BL/6 mouse peritoneal macrophages assessed as reduction in infection at 0.116 ug/ml after 72 hrs relative to control. It is filed as functional. Also noted: scale not given: the % may be the effect or the level left. Summed up:
as §1

In experiment [11] the test system is Leishmania mexicana. Briefly: Antileishmanial activity against Leishmania mexicana MNYC/BZ/62/M379 infected in C57BL/6 mouse peritoneal macrophages assessed as reduction in infection at 0.029 ug/ml after 72 hrs relative to control. On the set-up: scale not given: the % may be the effect or the level left. The class given is functional. A digest of the protocol: as §1

Experiment [12] has as its system Leishmania mexicana. Briefly: Antileishmanial activity against Leishmania mexicana MNYC/BZ/62/M379 infected in C57BL/6 mouse peritoneal macrophages assessed as reduction in infection at 25 ug/ml after 72 hrs relative to control. It is filed as functional. On the set-up: scale not given: the % may be the effect or the level left. A digest of the protocol: as §1

The subject of experiment [13] is Leishmania mexicana. Briefly: Antileishmanial activity against Leishmania mexicana MNYC/BZ/62/M379 infected in C57BL/6 mouse peritoneal macrophages assessed as reduction in infection at 50 ug/ml after 72 hrs relative to control. It is filed as functional. Also noted: scale not given: the % may be the effect or the level left. Summed up:
as §1

In brackets after ≈: the same amount, converted by molar mass. Bounds are passed on as bounds.

`COc1c(C)c(O)c(C)c(O)c1C(=O)/C=C/c1ccccc1`: the IC50 in experiment [1] is 12.9 mg/L (≈ 43.2 µM); in [3] it was 5 mg/L (≈ 16.8 µM); in experiment [5], 7.7 mg/L (≈ 25.8 µM); in experiment [8], 6.3 mg/L (≈ 21.1 µM). Further, the “Ratio IC50” value in experiment [2] is listed as 2.6. For the same compound, the Activity was determined as 28% in experiment [4], 61% in [6] and 96% in experiment [7].

As for `COc1c(C)c(O)c(C)c(O)c1C(=O)/C=C/c1ccccc1O`, the IC50 in [1] turned out to be 13.3 mg/L (≈ 42.3 µM); in experiment [3] it was 7.5 mg/L (≈ 23.9 µM); in experiment [5] it was 9.3 mg/L (≈ 29.6 µM); in experiment [8] it was 6.8 mg/L (≈ 21.6 µM). Also, in experiment [2], the “Ratio IC50” value was 1.8. The values for the Activity in experiment [4], in experiment [6] and in experiment [7] were 6%, 34% and 96%, respectively.

As to `C[C@@H]1[C@H](O)[C@@H](C)/C=C/C=C/C=C/C=C/C=C/C=C/C=C/[C@H](O[C@@H]2O[C@H](C)[C@@H](O)[C@H](N)[C@@H]2O)C[C@@H]2O[C@](O)(C[C@@H](O)C[C@@H](O)[C@H](O)CC[C@@H](O)C[C@@H](O)CC(=O)O[C@H]1C)C[C@H](O)[C@H]2C(=O)O` [AMPHOTERICIN B], the Activity came to 59% in experiment [9], 95% in experiment [10] and 85% in [11].

`COC1=C(C)C(=O)C(C)(C)C(=O)/C1=C1\C=Cc2ccccc2O1` [DALRUBONE]: the results for the Activity in experiment [12], in experiment [6] and in experiment [7] were 97%, 1% and 41%, respectively. In addition, the IC50 was determined as 44.5 mg/L (≈ 143 µM) in experiment [1], 7.5 mg/L (≈ 24.2 µM) in [3], 30.1 mg/L (≈ 97 µM) in experiment [5] and 21.6 mg/L (≈ 69.6 µM) in experiment [8]. Further, the “Ratio IC50” value in [2] worked out at 5.9.

On to `Cc1c(O)c(C)c2c(c1O)C(=O)C[C@@H](c1ccccc1)O2` [DEMETHOXYMATTEUCINOL], for which the IC50 in [1] is over 50 mg/L; in [3], over 100 mg/L; in experiment [5] it was over 50 mg/L; in experiment [8], 28.9 mg/L (≈ 102 µM).

For `O=C1C[C@@H](c2ccc(O)c(O)c2)Oc2cc(O)cc(O)c21` [ERIODICTYOL], the Activity in [12] was 55%; in experiment [7] it was 30%; in experiment [13], 76%. The half-maximal inhibitory concentration (IC50) stood at 36.5 mg/L (≈ 127 µM) in experiment [1], 25 mg/L (≈ 86.7 µM) in [3], 32.8 mg/L (≈ 114 µM) in experiment [5] and 25 mg/L (≈ 86.7 µM) in [8].

Consider `N=C(N)c1ccc(OCCCCCOc2ccc(C(=N)N)cc2)cc1` [PENTAMIDINE], for which the IC50 in [1] is over 50 mg/L; in [3] it was 1.4 mg/L (≈ 4.11 µM); in experiment [5], 12.9 mg/L (≈ 37.9 µM); in [8], 0.007 mg/L (≈ 0.0206 µM).

`Cc1ccc(C(=O)Nc2ccc(S(=O)(=O)O)c3cc(S(=O)(=O)O)cc(S(=O)(=O)O)c23)cc1NC(=O)c1cccc(NC(=O)Nc2cccc(C(=O)Nc3cc(C(=O)Nc4ccc(S(=O)(=O)O)c5cc(S(=O)(=O)O)cc(S(=O)(=O)O)c45)ccc3C)c2)c1` [SURAMIN]: in experiment [8], the IC50 stood at 0.193 mg/L (≈ 0.149 µM).

Broadly, the IC50 is the concentration that inhibits the measured activity by half.

For the origin of these results see ChEMBL document CHEMBL1142571, “Antiprotozoal compounds from Psorothamnus polydenius” (J Nat Prod, 2005).
